STAT3 blocker – IL-6 driven STAT3 reporter inhibitors, primary screen, U3A cells, luciferase, luminescence, MLSCN library | IL-6 STAT3-luciferase reporter; host cell line lacks STAT1 | inhibition, % at 5.5 µM | hit rate 0.89% among 190,000;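 active = inhibition above the mean inhibition across all screened compounds plus 3 SD, cut at about 44% in these data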;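 also: 0% = DMSO only wells and 100% = 100 µM nifuroxazide control wells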
STAT1 inh – STAT1 signaling inhibitors, primary screen, cell-based, HTS, luciferase reporter; hit rate 0.35% among 200,000; AID 920, 2007; NIH 3T3 STAT1-luciferase reporter, IFN-gamma, luminescence; inhibition, % at 5.5 µM;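 active = inhibition above a set limit, the mean inhibition across all tested compounds plus 3 SD, cut at about 34% in these data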;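 also: 0% = IFN-gamma with DMSO and 100% = IFN-gamma with 300 µM nifuroxazide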
STAT1 act – STAT1 signaling activators, primary screen, cell-based, HTS, luciferase reporter; NIH 3T3 STAT1-luciferase reporter, IFN-gamma, luminescence; 100% = IFN-gamma alone, no compound; activation (% of control), % at 5.5 µM; hit rate 2.6% among 200,000; AID 932, 2007;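 active = activation above the screen-wide mean activation plus 3 SD, cut at about 130% in these data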;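 also: raw ratio to IFN-gamma control signal so 100% means no change and 0% no light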
NF-kB neuron act – activators of NF-kB expression in neurons, primary screen, cell-based, HTS; fold change at 12.5 µM; human neuronal cells, NF-kB reporter expression; active compounds read high; hit rate 1.6% among 190,000; AID 1239, 2008; in the data active = fold change above about 3.3
APP 5'UTR act – activators of APP 5'UTR luciferase reporter, primary screen, SH-SY5Y cells; activation, % at 2 µM; hit rate 1% among 190,000; SH-SY5Y APP 5'UTR luciferase reporter, luminescence; zero percent = DMSO vehicle wells;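 active = activation above a set limit, based on mean plus 3 SD of controls, cut at about 140% in these data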
STAT3 activator – IL-6 driven STAT3 reporter potentiators, primary screen, U3A cells, luciferase, luminescence, MLSCN library; IL-6 STAT3-luciferase reporter; 100% = signal with IL-6 EC80 alone; activation (% of control), % at 5.6 µM; hit rate 0.91% among 190,000;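 active = activation above the screen-wide mean of compound activation plus 3 SD, cut at about 130% in these data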;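 also: 0% = background luminescence of wells with medium and substrate only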
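Detection: reporter luminescence signal / Assay system: STAT1-lacking human U3A cells, STAT3 luciferase reporter / Incubation: compound pre-incubation 1 h before IL-6, then 6 h stimulation at 37 °C / Control set: IL-6-only high control / Read-out: % activation relative to IL-6 control / Probe or stimulus: Interleukin-6, 33 ng/mL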
Numbers without * were called inactive; . = no result shown. Rows were chosen to be rich in hits. Some 4.9% of all compounds tested hit in one or more screens of this group.

SMILES | STAT3 blocker | STAT1 inh | STAT1 act | NF-kB neuron act | APP 5'UTR act | STAT3 activator
CC(=O)c1cn(CC(=O)Nc2ccc(C)cc2)c2ccccc12 | 57.1* | 13.6 | 87.4 | 0.92 | -11.8 | 51.4
O=C(/C=C/c1cn(CC(O)CN2CCCCCC2)c2ccccc12)c1cccs1 (configuration not stated) | -5.5 | 2.9 | 97.4 | 1.49 | -0.7 | 105.0
COc1ccccc1-c1ccc(SCc2ccccc2F)nn1 | 7.6 | -31.6 | 129.3* | 1.78 | 37.3 | 95.5
CCOC(=O)C1=C(C)NC(SCC(=O)Nc2cc(C)on2)=C(C#N)C1c1cccs1 (configuration not stated) | 18.0 | 51.3* | 61.9 | 1.02 | 4.1 | 86.1
Cc1cc(C(=O)Nc2ccc3c(c2)OCCO3)c(C)o1 | 5.0 | -33.2 | 130.3* | 4.63* | 132.2 | 99.4
CCc1cc[n+](-c2nc3ccccc3nc2C(=C=[N-])C#N)cc1 | -3.1 | -0.3 | 100.3 | 4.99* | 6.8 | 104.8
CCCn1nnc(NC(=O)c2cc3ccccc3o2)n1 | 5.4 | -27.4 | 125.3 | 2.79 | 98.2 | 99.5
O=C1NC(=S)N/C1=C/C=C/c1ccccc1 | 13.8 | -33.8 | 133.9* | 2.51 | -0.2 | 92.3
COc1ccc(-c2cn3cc(C(F)(F)F)cc(Cl)c3n2)cc1 | -67.2 | -58.4 | 150.0* | 9.03* | 149.7* | 161.1*
CCc1cccc2c(C(=O)COC(=O)c3c(C)noc3C)c[nH]c12 | 10.5 | -8.6 | 107.7 | 1.12 | -6.5 | 94.4
O=C(Cc1ccccc1)NNC(=O)Nc1ccc(Cl)c(Cl)c1 | 1.7 | -2.3 | 102.1 | 0.92 | 3.9 | 106.4
COc1c(C)cccc1C(=O)Nc1ccc(N2CCN(S(C)(=O)=O)CC2)cc1 | 5.9 | -49.3 | 145.1* | 2.05 | 35.1 | 97.3
Cc1ccc(C(=O)N/N=C/c2ccc([N+](=O)[O-])s2)cc1 | 76.3* | 80.1* | 26.7 | 0.43 | -70.3 | 35.8
Cc1ccc(S(=O)(=O)NCc2ccco2)c(C)c1C | 12.4 | 0.4 | 99.6 | 1.43 | 3.3 | 96.8
COC(=O)c1cc(-c2ccc(Br)cc2)on1 | 17.7 | 5.7 | 94.8 | 1.22 | 7.4 | 92.2
Cc1ccccc1Nc1ncnc(N)n1 | -3.7 | 1.4 | 98.4 | 0.92 | -4.0 | 110.1
COc1ccc(CN2CCN(C(=O)c3ccc4nc(N5CCOCC5)sc4c3)CC2)c(OC)c1OC | 3.3 | 8.1 | 91.4 | 1.31 | -0.9 | 98.6
O=C(CC1Sc2ccccc2NC1=O)NCc1ccc(Cl)cc1 (configuration not stated) | 29.2 | 14.5 | 86.1 | 0.96 | 1.8 | 82.4
Cc1ccc(C(=O)Nc2ccc3c(c2)ncn3C)cc1 | 7.4 | -42.2 | 138.9* | 3.49* | 139.5* | 94.7
Nc1nn2cc(-c3ccccc3)nc2c2ccccc12 | -39.8 | -47.4 | 143.4* | 0.97 | 197.7* | 135.0*
Nc1nc(Cl)nc2c1ncn2[C@@H]1O[C@H](CO)[C@@H](O)[C@H]1O | 3.0 | 13.6 | 87.7 | 1.33 | 1.0 | 99.4
CCOC(=O)N1CCN(C(=O)CN(Cc2ccc(Cl)cc2)S(=O)(=O)c2ccc(C)cc2)CC1 | 7.8 | -1.5 | 101.4 | 0.67 | 2.8 | 93.5
COc1nccnc1NS(=O)(=O)c1ccc(NC(=O)c2cccc(C)c2)cc1 | -6.9 | 3.9 | 96.9 | 1.12 | 16.0 | 108.0
Cc1occc1C(=O)N=Nc1c(O)n(C)c2ccccc12 | -24.7 | -55.2 | 149.2* | 3.05 | 111.6 | 120.8
COc1ccc(-c2nc(NC(=O)c3[nH]c(C)c(C(C)=O)c3C)sc2C)cc1 | 1.3 | 12.0 | 87.2 | 0.78 | 28.6 | 106.8
SMILES | STAT3 blocker | STAT1 inh | STAT1 act | NF-kB neuron act | APP 5'UTR act | STAT3 activator
Cc1ccc(CSc2ccc(-c3ccco3)nn2)cc1 | 5.6 | -27.5 | 125.1 | 3.3* | 71.4 | 94.1
COc1ccc(NC(=O)Nc2ccc3nccnc3c2)cc1 | 12.2 | -31.2 | 129.9* | 1.68 | 97.3 | 94.9
COc1ccc2c(c1)CCc1c(C(=O)N3CCCCCC3)noc1-2 | 5.7 | -40.0 | 136.2* | 3.4* | 129.9 | 97.6
Cc1csc(NC(=O)CCCc2cccs2)n1 | 1.6 | -16.4 | 114.0 | 1.78 | 14.5 | 101.6
CO/N=C(/CS(=O)(=O)c1ccc(C)cc1)c1ccc(OC)cc1 | 13.1 | -2.4 | 102.2 | 1.06 | 0.2 | 93.4
COc1ccc2nc(NC(=O)Cc3cccs3)sc2c1 | 6.9 | -45.9 | 135.6* | 2.92 | 70.7 | 95.1
CC(=O)OC1C(N2CCCCC2)c2c(ccc(/C=C/C(=O)N3CCCCC3)c2O)OC1(C)C (configuration not stated) | -2.9 | -7.3 | 106.2 | 1.06 | 41.1 | 104.3
Cc1nn(-c2cccc(C(F)(F)F)c2)c(Cl)c1/C=N/Nc1cccc(C(=O)O)c1 | 17.6 | -6.3 | 105.7 | 8.01* | 158.8* | 85.1
COc1ccc(N2CCN(C(=O)c3cc4c(-c5cccc(OC)c5)nn(C)c4s3)CC2)cc1 | 19.4 | 6.7 | 94.8 | 0.53 | 19.9 | 88.8
Cc1ccccc1NC(=O)CCN1CCc2ccccc2C1 | 2.6 | -1.2 | 99.2 | 1.09 | 2.2 | 104.0
NC(=O)CCn1ccc2ccccc21 | 0.3 | -6.3 | 103.8 | 0.96 | 22.6 | 105.5
O=C(CCS(=O)(=O)c1ccc(Br)cc1)NC1CCCC1 | -0.7 | -4.2 | 98.9 | 0.95 | . | 100.7
O=C(O)c1c2c(nc3ccccc13)/C(=C/c1ccc(O)cc1)CC2 | 58.3* | 43.3* | 58.7 | 0.93 | 35.9 | 55.8
CCn1c(C)nc2cc(C(=O)OC)ccc21 | -5.1 | -11.3 | 110.2 | 1.31 | 1.7 | 109.7
Cc1[nH]c2ccccc2c1Cc1n[nH]c(=S)n1C | -1.4 | -8.4 | 105.7 | 1.17 | 9.8 | 104.3
Cc1ccccc1OCCn1cnc2c(N)ncnc21 | 21.2 | -31.6 | 129.4* | 1.6 | 2.2 | 84.1
Cc1ccc2nc(CSc3nc(C)ccc3C#N)[nH]c2c1 | -2.6 | -42.5 | 139.1* | 1.72 | 92.7 | 107.5
COC(=O)c1cc(-c2ccc(Cl)cc2Cl)n[nH]1 | 15.8 | -26.3 | 122.3 | 1.62 | 13.9 | 94.8
CCOC(=O)c1cc(C#N)c(SCc2ccc(C#N)cc2)nc1C | -36.4 | -3.8 | 103.5 | 1.2 | -10.2 | 135.7*
CC(=O)Nc1c(C(=O)N2CCN(c3ccccn3)CC2)cnn1-c1ccc(C)cc1 | 1.5 | -1.9 | 101.3 | 0.96 | -8.2 | 99.9
CNc1nnc(-c2cc3ccccc3oc2=O)s1 | 20.8 | -47.1 | 142.7* | 3.25 | 101.3 | 82.9
O=C(c1cnn(-c2ccccc2)c1)c1ccccc1O | 35.6 | -19.6 | 117.8 | 9.48* | 183.5* | 71.9
COc1ccc(NC(=S)NCc2ccco2)c(OC)c1 | 4.2 | 4.5 | 99.3 | 1.25 | -8.5 | 96.4
Cc1occc1C(=O)Nc1ccc2c(c1)OCCO2 | 6.8 | -38.1 | 131.1* | 3.12 | 82.5 | 95.5

High-throughput results (PubChem)
